Measured values reported in ChEMBL document CHEMBL3124934, “Identification of a methoxynaphthalene scaffold as a core replacement in quinolizidinone amide M(1) positive allosteric modulators” (Bioorg Med Chem Lett, 2014).

Columns and labels:
[1] = target: T1, Muscarinic acetylcholine receptor M1 (Homo sapiens) (UniProt P11229); assay: Positive allosteric modulation of human muscarinic M1 receptor expressed CHO cells assessed as intrinsic potency of acetylcholine-induced calcium mobilization by FLIPR assay relative to control; format: functional, cell-based
T1 sequence (whole entry): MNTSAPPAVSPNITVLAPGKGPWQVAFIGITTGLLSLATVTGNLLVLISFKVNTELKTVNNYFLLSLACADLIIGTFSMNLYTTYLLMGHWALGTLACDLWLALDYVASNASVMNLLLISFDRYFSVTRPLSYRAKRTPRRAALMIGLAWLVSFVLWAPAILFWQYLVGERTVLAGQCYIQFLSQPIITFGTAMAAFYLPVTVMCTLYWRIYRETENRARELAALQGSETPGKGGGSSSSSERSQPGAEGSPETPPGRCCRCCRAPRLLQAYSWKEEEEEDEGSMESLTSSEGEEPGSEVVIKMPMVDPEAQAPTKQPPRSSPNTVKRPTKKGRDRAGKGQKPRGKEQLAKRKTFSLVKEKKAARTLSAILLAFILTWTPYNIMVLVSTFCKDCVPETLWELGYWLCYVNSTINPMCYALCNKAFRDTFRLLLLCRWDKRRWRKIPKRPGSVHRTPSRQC
Procedure, shortened: (§1)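 Human M1 receptor expressed in CHO cells, with calcium mobilization read by FLIPR. Inflection point (IP, nM) and % max response are taken as the numerical average of at least two experiments. Interassay variability was ±30% for IP unless noted otherwise.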

[2] = target: T1, Muscarinic acetylcholine receptor M1 (Homo sapiens); assay: Positive allosteric modulation of human muscarinic M1 receptor expressed CHO cells assessed as intrinsic potency of acetylcholine-induced calcium mobilization by FLIPR assay; format: functional, cell-based; procedure, shortened: as §1
[3] = target: T1, Muscarinic acetylcholine receptor M1 (Homo sapiens); assay: Positive allosteric modulation of human muscarinic M1 receptor expressed CHO cells assessed as intrinsic potency of acetylcholine-induced calcium mobilization by FLIPR assay relative to acetylcholine; format: functional, cell-based; procedure, shortened: as §1
[4] = Plasma protein binding in rat plasma; format: ADME, cell-free; conditions: read-out: PPB (converted)
[5] = Ratio of drug level in cerebrospinal fluid in Sprague-Dawley rat at 10 mg/kg, po to unbound fraction in rat plasma; format: ADME, organism-based, CSF/Plasma; set-up: dose 10 mg/kg, route oral; conditions: in vivo
[6] = Ratio of drug level in brain to plasma in Sprague-Dawley rat at 10 mg/kg, po; format: ADME, organism-based; set-up: dose 10 mg/kg, route oral; conditions: read-out: BPR
[7] = test system: Cerebrospinal fluid; assay: Drug level in Sprague-Dawley rat cerebrospinal fluid at 10 mg/kg, po; format: ADME, organism-based; set-up: dose 10 mg/kg, route oral; conditions: in vivo, read-out: Drug uptake; also: time not given here
[8] = test system: Brain; assay: Drug level in Sprague-Dawley rat brain at 10 mg/kg, po; format: ADME, organism-based; set-up: dose 10 mg/kg, route oral; conditions: in vivo, read-out: Drug uptake; also: time not given here
[9] = test system: Plasma; assay: Plasma concentration in Sprague-Dawley rat at 10 mg/kg, po; format: ADME, organism-based; set-up: dose 10 mg/kg, route oral; conditions: in vivo; also: time not given here
[10] = Apparent permeability of the compound; format: physicochemical; conditions: not told
[11] = target: Multidrug resistance protein 1a (Rattus norvegicus, UniProt Q6PSM0); assay: Activity at rat MDR1a assessed as ratio of permeability from basolateral to apical side over permeability from apical to basolateral side by cell based assay
Multidrug resistance protein 1a, sequence (Q6PSM0 whole entry): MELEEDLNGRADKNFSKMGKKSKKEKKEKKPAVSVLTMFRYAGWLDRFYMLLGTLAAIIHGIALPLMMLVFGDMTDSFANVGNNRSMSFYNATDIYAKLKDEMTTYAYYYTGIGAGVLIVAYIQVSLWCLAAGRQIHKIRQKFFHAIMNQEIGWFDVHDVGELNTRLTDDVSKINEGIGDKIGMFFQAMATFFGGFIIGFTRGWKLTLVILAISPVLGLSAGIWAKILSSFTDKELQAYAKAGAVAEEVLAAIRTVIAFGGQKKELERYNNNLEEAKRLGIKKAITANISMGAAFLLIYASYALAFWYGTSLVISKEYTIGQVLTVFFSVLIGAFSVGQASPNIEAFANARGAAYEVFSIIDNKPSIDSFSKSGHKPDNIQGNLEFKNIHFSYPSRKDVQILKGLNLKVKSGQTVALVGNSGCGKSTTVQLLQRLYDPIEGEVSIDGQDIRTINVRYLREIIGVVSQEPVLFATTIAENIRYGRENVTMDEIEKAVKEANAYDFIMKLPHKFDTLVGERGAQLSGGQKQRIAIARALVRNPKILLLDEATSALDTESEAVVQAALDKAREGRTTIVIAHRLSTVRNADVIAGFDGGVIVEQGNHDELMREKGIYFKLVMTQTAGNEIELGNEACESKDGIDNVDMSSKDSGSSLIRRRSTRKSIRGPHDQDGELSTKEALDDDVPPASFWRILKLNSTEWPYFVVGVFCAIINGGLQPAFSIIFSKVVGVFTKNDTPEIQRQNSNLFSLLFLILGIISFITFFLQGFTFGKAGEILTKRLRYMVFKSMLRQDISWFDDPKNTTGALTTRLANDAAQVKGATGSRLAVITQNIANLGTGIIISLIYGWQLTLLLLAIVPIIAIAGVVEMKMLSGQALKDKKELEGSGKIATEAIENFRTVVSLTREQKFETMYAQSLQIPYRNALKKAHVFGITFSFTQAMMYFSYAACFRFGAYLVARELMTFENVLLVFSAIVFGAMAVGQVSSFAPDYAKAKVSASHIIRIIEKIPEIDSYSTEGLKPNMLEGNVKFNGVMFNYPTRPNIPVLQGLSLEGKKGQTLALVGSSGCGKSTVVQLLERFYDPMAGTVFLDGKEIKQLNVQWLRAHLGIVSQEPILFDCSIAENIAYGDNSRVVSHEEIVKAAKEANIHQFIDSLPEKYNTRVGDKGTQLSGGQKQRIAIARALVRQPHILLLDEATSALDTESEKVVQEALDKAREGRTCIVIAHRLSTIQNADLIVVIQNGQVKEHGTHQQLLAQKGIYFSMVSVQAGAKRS

[12] = target: ATP-dependent translocase ABCB1 (Homo sapiens, UniProt P08183); assay: Activity at human MDR1 assessed as ratio of permeability from basolateral to apical side over permeability from apical to basolateral side by cell based assay
ATP-dependent translocase ABCB1, sequence (P08183 whole entry): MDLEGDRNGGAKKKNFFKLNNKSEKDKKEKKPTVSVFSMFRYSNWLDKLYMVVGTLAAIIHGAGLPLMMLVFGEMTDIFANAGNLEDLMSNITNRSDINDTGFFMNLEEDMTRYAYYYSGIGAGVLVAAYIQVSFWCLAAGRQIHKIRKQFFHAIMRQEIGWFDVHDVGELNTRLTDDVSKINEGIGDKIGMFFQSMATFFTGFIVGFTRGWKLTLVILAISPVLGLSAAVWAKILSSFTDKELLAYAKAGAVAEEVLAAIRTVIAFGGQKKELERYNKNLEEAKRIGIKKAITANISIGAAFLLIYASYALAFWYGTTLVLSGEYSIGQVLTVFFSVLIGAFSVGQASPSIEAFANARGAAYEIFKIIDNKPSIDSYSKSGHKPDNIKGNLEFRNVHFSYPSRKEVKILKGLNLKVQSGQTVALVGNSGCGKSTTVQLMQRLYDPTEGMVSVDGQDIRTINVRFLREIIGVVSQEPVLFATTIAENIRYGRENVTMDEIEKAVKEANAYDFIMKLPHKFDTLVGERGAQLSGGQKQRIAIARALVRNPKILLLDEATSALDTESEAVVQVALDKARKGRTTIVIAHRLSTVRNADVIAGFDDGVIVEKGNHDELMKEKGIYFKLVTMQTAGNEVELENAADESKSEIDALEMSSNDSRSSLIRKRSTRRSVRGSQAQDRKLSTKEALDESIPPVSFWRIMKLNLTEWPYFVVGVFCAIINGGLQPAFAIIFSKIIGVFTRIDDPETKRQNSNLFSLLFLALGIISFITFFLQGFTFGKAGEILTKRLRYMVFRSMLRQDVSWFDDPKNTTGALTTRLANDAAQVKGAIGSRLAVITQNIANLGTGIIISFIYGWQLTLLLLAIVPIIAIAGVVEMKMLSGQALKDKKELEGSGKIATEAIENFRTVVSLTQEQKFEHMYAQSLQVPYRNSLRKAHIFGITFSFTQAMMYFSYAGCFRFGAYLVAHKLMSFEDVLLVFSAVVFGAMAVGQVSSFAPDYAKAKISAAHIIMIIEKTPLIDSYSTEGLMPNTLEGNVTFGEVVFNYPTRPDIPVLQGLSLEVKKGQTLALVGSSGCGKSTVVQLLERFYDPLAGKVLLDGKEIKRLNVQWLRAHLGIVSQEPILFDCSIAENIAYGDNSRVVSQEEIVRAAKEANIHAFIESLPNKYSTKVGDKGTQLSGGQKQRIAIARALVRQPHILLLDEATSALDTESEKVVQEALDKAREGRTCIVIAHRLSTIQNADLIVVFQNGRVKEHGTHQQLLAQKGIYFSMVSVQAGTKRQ

`C=Cc1ccc(Cc2cc(C(=O)N[C@H]3CCCC[C@@H]3O)c(OC)c3ccccc23)cn1` showed a %max [1] of 88% and an Activity [2] of 74 nM.
`COc1c(C(=O)N[C@H]2CCCC[C@@H]2O)cc(CN2CCN(c3cnn(C)c3)CC2)c2ccccc12` showed a %max [1] of 83% and an Activity [2] of 3900 nM.
With `COc1c(C(=O)N[C@H]2CCCC[C@@H]2O)cc(Cc2ccc(C)nc2)c2ccccc12` the fold change (FC) [3] was 100, the fraction unbound [4] was 0.016 and the Ratio [5] was 0.9. For the same compound, the Kp [6] was 0.21, the concentration [7] was 91 nM and the concentration [8] was 1200 nM. The concentration [9] was 6020 nM, the Papp [10] was 35 ×10⁻⁶ cm/s and the %max [1] was 93%. The Activity [2] was 121 nM, the Ratio [11] was 2.1 and the Ratio [12] was 1.6.
`CCc1c(C(=O)N[C@H]2CCCC[C@@H]2O)cc(Cc2ccc(Cl)nc2)c2ccccc12` showed a %max [1] of 47% and an Activity [2] of 7400 nM.
In the case of `O=C(N[C@H]1CCCC[C@@H]1O)c1cc(Cc2ccc(Cl)nc2)c2ccccc2c1O`, the %max [1] is reported as 35% and the Activity [2] is reported as 9100 nM.
`COc1c(C(=O)N[C@H]2CCCC[C@@H]2O)cc(Cc2ccc(-c3cnn(C)c3)nc2)c2ccccc12` showed a fraction unbound [4] of 0.001, a Kp [6] of 0.06 and a concentration [8] of 1600 nM. It also gave a concentration [9] of 29000 nM, a Papp [10] of 27 ×10⁻⁶ cm/s and a %max [1] of 77%. The Activity [2] was 17 nM, the Ratio [11] was 1.4 and the Ratio [12] was 1.1.
With `COc1c(C(=O)N[C@H]2CCCC[C@@H]2O)cc(Cc2ccc(Cl)nc2)c2ccccc12` the fraction unbound [4] was 0.1, the Ratio [5] was less than 0.1 and the Kp [6] was 0.22. The concentration [7] was 5 nM, the concentration [8] was 420 nM and the concentration [9] was 2060 nM. For the same compound, the Papp [10] was 32 ×10⁻⁶ cm/s, the %max [1] was 74% and the Activity [2] was 260 nM. For the same compound, the Ratio [11] was 1.9 and the Ratio [12] was 1.3.
With `COc1c(C(=O)N[C@H]2CCCC[C@@H]2O)cc(CN2CCC(C#N)(c3ccccn3)CC2)c2ccccc12` the Papp [10] was 31 ×10⁻⁶ cm/s, the %max [1] was 62% and the Activity [2] was 303 nM. The Ratio [11] was 2.3 and the Ratio [12] was 1.7.
Work on `COc1c(C(=O)N[C@H]2CCCC[C@@H]2O)cc(Cc2ccc(-c3cccnc3)nc2)c2ccccc12` yielded a fold change (FC) [3] of 10, a fraction unbound [4] of 0.006 and a Ratio [5] of 0.38. For the same compound, the Kp [6] was 0.2, the concentration [7] was 11 nM and the concentration [8] was 860 nM. The concentration [9] was 4900 nM, the Papp [10] was 28 ×10⁻⁶ cm/s and the %max [1] was 73%. It also gave an Activity [2] of 24 nM, a Ratio [11] of 1.5 and a Ratio [12] of 0.9.
In the case of `N#CC1(c2ccccn2)CCN(Cc2cc(C(=O)N[C@H]3CCCC[C@@H]3O)c(=O)n3ccccc23)CC1`, the Papp [10] is reported as 29 ×10⁻⁶ cm/s, the Ratio [11] is reported as 21.1 and the Ratio [12] is reported as 11.1.
In the case of `CC(=O)Oc1c(C(=O)N[C@H]2CCCC[C@@H]2O)cc(Cc2ccc(Cl)nc2)c2ccccc12`, the %max [1] is reported as 18% and the Activity [2] is reported as greater than 10000 nM.
Work on `COc1c(C(=O)O)cc(CN2CCC(C#N)(c3ccccn3)CC2)c2ccccc12` yielded an Activity [2] of 5400 nM.
For `COc1c(C(=O)N[C@H]2CCCC[C@@H]2O)cc(Cc2ccc(-n3cccn3)nc2)c2ccccc12`, the fraction unbound [4] was 0.014, the Ratio [5] was 0.34 and the Kp [6] was 0.17. The concentration [7] was 8.7 nM, the concentration [8] was 370 nM and the concentration [9] was 2100 nM. For the same compound, the Papp [10] was 31 ×10⁻⁶ cm/s, the %max [1] was 83% and the Activity [2] was 87 nM. For the same compound, the Ratio [11] was 3.2 and the Ratio [12] was 1.7.
`CCOc1c(C(=O)N[C@H]2CCCC[C@@H]2O)cc(Cc2ccc(Cl)nc2)c2ccccc12` gave a %max [1] of 37% and an Activity [2] of 980 nM.
In the case of `COc1ccc(Cc2cc(C(=O)N[C@H]3CCCC[C@@H]3O)c(OC)c3ccccc23)cn1`, the %max [1] is reported as 85% and the Activity [2] is reported as 140 nM.
`COc1c(C(=O)N[C@H]2CCCC[C@@H]2O)cc(Cc2ccc(SC)nc2)c2ccccc12` gave a %max [1] of 76% and an Activity [2] of 170 nM.
For `CCc1ccc(Cc2cc(C(=O)N[C@H]3CCCC[C@@H]3O)c(OC)c3ccccc23)cn1`, the %max [1] was 73% and the Activity [2] was 190 nM.
With `C=CCOc1c(C(=O)N[C@H]2CCCC[C@@H]2O)cc(Cc2ccc(Cl)nc2)c2ccccc12` the %max [1] was 68% and the Activity [2] was 1100 nM.
`COc1c(C(=O)N[C@H]2CCCC[C@@H]2O)cc(CN2CCN(c3cc4ccccc4cn3)CC2)c2ccccc12` gave a %max [1] of 57% and an Activity [2] of 4000 nM.
With `COc1ccc(Cc2cc(C(=O)O)c(OC)c3ccccc23)cc1` the Activity [2] was 3330 nM.
